# Test results as given in ChEMBL document CHEMBL1123793, “Analysis of structure-activity relationships in renin substrate analogue inhibitory peptides” (J Med Chem, 1987).
# *1 amine or outer side, *2 acyl side, *3 side chain or, on linkers, in order; H or OH if unused. Where a SMILES comes first, the peptide text is derived from it. [ ]: non-standard residue; d: D form. The star is where a group is joined. X2 = CC[C@H](C)[C@H](N*)C(=O)NC(=O)[C@@H](N)Cc1ccccc1; Sta = CC(C)C[C@H](N)[C@@H](O)CC(=O)O; X1 = CC(C)CC(N[*:1])C(O)CC(=O)[*:2]; hhPhe = N[C@@H](CCCc1ccccc1)C(=O)O; X3 = CC(=O)[C@H](CCCCN)N*; Orn = NCCC[C@H](N)C(=O)O; Nva = CCC[C@H](N)C(=O)O; For = O=C*
# Molecular target: T1, Renin (Rattus norvegicus, UniProt P08424)
# T1 sequence (P08424 whole entry): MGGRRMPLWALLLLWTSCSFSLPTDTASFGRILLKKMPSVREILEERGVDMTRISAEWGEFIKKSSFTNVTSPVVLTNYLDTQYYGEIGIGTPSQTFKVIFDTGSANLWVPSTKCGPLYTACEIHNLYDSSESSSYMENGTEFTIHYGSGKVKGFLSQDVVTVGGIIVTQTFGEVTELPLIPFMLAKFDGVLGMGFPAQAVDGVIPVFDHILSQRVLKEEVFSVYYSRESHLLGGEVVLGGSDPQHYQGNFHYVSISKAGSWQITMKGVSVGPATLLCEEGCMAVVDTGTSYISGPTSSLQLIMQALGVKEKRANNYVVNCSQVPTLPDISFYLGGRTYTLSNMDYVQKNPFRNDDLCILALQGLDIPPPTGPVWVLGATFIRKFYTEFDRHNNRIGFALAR
# Experiment: Inhibitory potency on plasma renin obtained from Sprague-Dawley rats
# Format: cell-free
# In short: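 Dog, rabbit or rat plasma was collected into 5 mM EDTA at 0 °C, spun at 4 °C, then given PMSF 5 mM and 8-hydroxyquinoline sulfate 3 mM. Plasma at pH 7.4 with serial inhibitor dilutions was incubated 1 h at 37 °C, with a 0 °C blank. The reaction was quenched at pH 8.5, and angiotensin I was measured by RIA with ¹²⁵I tracer in anti-AI-coated tubes. The ratio is species IC50 divided by human IC50.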
row,IC50 [µM],Compound
1,> 1,CC[C@H](C)[C@H](NC(=O)C[C@H](O)[C@H](CC(C)C)NC(=O)[C@H](Cc1c[nH]cn1)NC(=O)[C@H](Cc1ccccc1)NC(=O)[C@@H]1CCCN1C(=O)[C@H](Cc1c[nH]cn1)NC(=O)[C@@H]1CCCN1)C(=O)N[C@@H](Cc1ccccc1)C(N)=O (H-PHPFH[Sta]IF-NH2)

# Molecular target: T2, Renin (Homo sapiens, UniProt P00797)
# T2 sequence (P00797 whole entry): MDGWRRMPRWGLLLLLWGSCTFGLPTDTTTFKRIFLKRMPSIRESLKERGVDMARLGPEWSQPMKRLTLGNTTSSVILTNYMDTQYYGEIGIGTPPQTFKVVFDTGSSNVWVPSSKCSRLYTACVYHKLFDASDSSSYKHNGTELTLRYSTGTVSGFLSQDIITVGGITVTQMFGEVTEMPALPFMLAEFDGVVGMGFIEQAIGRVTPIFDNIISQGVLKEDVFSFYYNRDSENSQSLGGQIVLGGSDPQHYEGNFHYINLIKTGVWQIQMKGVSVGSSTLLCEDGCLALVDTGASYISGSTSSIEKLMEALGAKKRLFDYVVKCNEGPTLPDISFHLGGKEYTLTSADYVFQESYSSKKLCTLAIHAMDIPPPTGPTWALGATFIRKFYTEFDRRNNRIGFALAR
# Experiment: Inhibitory activity against human plasma renin
# Format: cell-free
# In short: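 Pooled human plasma from about 500 hypertensive patients, collected by renal vein catheterization into chilled EDTA, trypsin-activated. PMSF 5 mM, 8-hydroxyquinoline sulfate 3 mM and a further 5 mM EDTA were added, giving about 10 ng AI mL⁻¹ h⁻¹. Plasma at pH 7.4 with serial peptide dilutions was incubated 1 h at 37 °C against a 0 °C blank, quenched at pH 8.5, and angiotensin I was measured by RIA.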
row,Compound,IC50 [µM]
1,CC[C@H](C)[C@H](NC(=O)CC(O)C(CC(C)C)NC(=O)[C@@H](N)Cc1ccccc1)C(=O)NC(=O)[C@@H](N)Cc1ccccc1 (stereo partly drawn),> 100
2,CC[C@H](C)[C@H](NC(=O)CC(O)C(CC(C)C)NC(=O)[C@H](Cc1ccccc1)NC(=O)[C@H](Cc1ccccc1)NC(=O)[C@@H]1CCCN1)C(=O)NC(=O)[C@@H](N)Cc1ccccc1 (stereo partly drawn),0.43
3,CC(C)CC(NC(=O)[C@H](Cc1c[nH]cn1)NC(=O)[C@H](Cc1ccccc1)NC(=O)[C@@H]1CCCN1)C(O)CC(N)=O (stereo partly drawn),68
4,CC(C)[C@H](NC(=O)[C@H](Cc1ccccc1)NC[C@H](Cc1ccccc1)NC(=O)[C@H](Cc1cnc[nH]1)NC(=O)[C@H](Cc1ccccc1)NC(=O)[C@@H]1CCCN1C(=O)[C@H](N)Cc1cnc[nH]1)C(=O)N[C@@H](Cc1ccc(O)cc1)C(=O)O,0.58
5,CC(C)CC(NC(=O)[C@H](Cc1cnc[nH]1)NC(=O)[C@H](Cc1ccccc1)NC(=O)[C@@H]1CCCN1C(=O)[C@@H](N)Cc1cnc[nH]1)C(O)CC(=O)N[C@H](C(=O)N[C@@H](Cc1ccc(O)cc1)C(=O)N[C@@H](CCCCN)C(=O)O)C(C)C (stereo partly drawn) (H-HPFH[X1]VYK-OH),0.4
6,CC(C)[C@H](NC(=O)[C@H](CCCN)NC(=O)[C@H](Cc1c[nH]cn1)NC(=O)[C@H](Cc1ccccc1)NC(=O)[C@@H]1CCCN1)C(=O)N[C@@H](Cc1ccc(O)cc1)C(=O)N[C@@H](CCCCN)C(N)=O (H-PFH[Orn]VYK-NH2),100
7,CC[C@H](C)[C@H](NC(=O)CC(O)C(CC(C)C)NC(=O)[C@H](Cc1c[nH]cn1)NC(=O)[C@H](Cc1ccccc1)NC(=O)[C@@H]1CCCN1)C(=O)N[C@@H](Cc1c[nH]cn1)C(=O)N[C@@H](CCCCN)C(=O)O (stereo partly drawn) (H-PFH[X1]IHK-OH),0.9
8,CCC[C@H](NC(=O)[C@H](Cc1c[nH]cn1)NC(=O)[C@H](Cc1ccccc1)NC(=O)[C@@H]1CCCN1C(=O)[C@H](Cc1c[nH]cn1)NC(=O)[C@@H]1CCCN1)C(=O)N[C@H](C(=O)NC(=O)[C@@H](N)Cc1ccccc1)[C@@H](C)CC (H-PHPFH[Nva]-X2),> 1000
9,CC(C)C[C@H](NC(=O)[C@H](Cc1c[nH]cn1)NC(=O)[C@H](Cc1ccccc1)NC(=O)[C@@H]1CCCN1C(=O)[C@H](Cc1c[nH]cn1)NC(=O)[C@@H]1CCCN1)[C@@H](O)CC(N)=O (H-PHPFH[Sta]-NH2),0.9
10,CC[C@H](C)[C@H](NC(=O)[C@H](CCCc1ccccc1)NC(=O)[C@H](CCCCN)NC(=O)[C@H](Cc1ccccc1)NC(=O)[C@@H]1CCCN1C(=O)[C@H](Cc1c[nH]cn1)NC(=O)[C@@H]1CCCN1)C(=O)N[C@@H](Cc1ccccc1)C(N)=O (H-PHPFK[hhPhe]IF-NH2),3.9
11,CC[C@H](C)[C@H](NC(=O)[C@H](CCCc1ccccc1)NC(=O)[C@H](Cc1c[nH]cn1)NC(=O)[C@H](Cc1cn(C=O)c2ccccc12)NC(=O)[C@@H]1CCCN1)C(=O)N[C@@H](Cc1cn(C=O)c2ccccc12)C(N)=O (H-PW(For)H[hhPhe]IW(For)-NH2),0.24
12,H-PFHFFVYK-NH2,100
13,H-PHPFHFFFVYK-OH [RIP],5.2
14,H-PHPFRFFVYK-OH,200

# Second part, the compound after the results:
row,IC50 [µM],Compound
1,0.027,CC(C)[C@H](NC(=O)[C@@H](CCCc1ccccc1)NC(=O)[C@H](Cc1c[nH]cn1)NC(=O)[C@H](Cc1ccccc1)NC(=O)[C@@H]1CCCN1C(=O)[C@H](Cc1c[nH]cn1)NC(=O)[C@@H]1CCCN1)C(=O)N[C@@H](Cc1ccc(O)cc1)C(=O)N[C@@H](CCCCN)C(N)=O
2,0.22,CC[C@H](C)[C@H](NC(=O)CC(O)C(CC(C)C)NC(=O)[C@H](Cc1cnc[nH]1)NC(=O)[C@H](Cc1ccccc1)NC(=O)[C@@H]1CCCN1)C(=O)NC(=O)[C@@H](N)Cc1ccccc1 (stereo partly drawn)
3,0.04,CC[C@H](C)[C@H](NC(=O)CC(O)C(CC(C)C)NC(=O)[C@H](Cc1cnc[nH]1)NC(=O)[C@H](Cc1ccccc1)NC(=O)[C@@H]1CCCN1C(C)=O)C(=O)N[C@@H](Cc1cnc[nH]1)C(=O)N[C@@H](CCCCN)C(=O)O (stereo partly drawn) (Ac-PFH[X1]IHK-OH)
4,0.046,CC[C@H](C)[C@H](NC(=O)[C@H](CCCc1ccccc1)NC(=O)[C@H](Cc1cnc[nH]1)NC(=O)[C@H](Cc1ccccc1)NC(=O)[C@@H]1CCCN1C(C)=O)C(=O)N[C@@H](Cc1cnc[nH]1)C(=O)N[C@@H](CCCCN)C(C)=O (Ac-PFH[hhPhe]IH-X3)
5,0.02,CC[C@H](C)[C@H](NC(=O)CC(O)C(CC(C)C)NC(=O)[C@H](Cc1cnc[nH]1)NC(=O)[C@H](Cc1ccccc1)NC(=O)[C@@H]1CCCN1C(=O)[C@H](Cc1cnc[nH]1)NC(=O)[C@@H]1CCCN1C(C)=O)C(=O)N[C@@H](Cc1cnc[nH]1)C(=O)N[C@@H](CCCCN)C(=O)O (stereo partly drawn) (Ac-PHPFH[X1]IHK-OH)
6,0.03,CC[C@H](C)[C@H](NC(=O)CC(O)C(CC(C)C)NC(=O)[C@H](Cc1ccccc1)NC(=O)[C@H](Cc1ccccc1)NC(=O)[C@@H]1CCCN1C(=O)[C@H](Cc1c[nH]cn1)NC(=O)[C@@H]1CCCN1)C(=O)NC(=O)[C@@H](N)Cc1ccccc1 (stereo partly drawn) (H-PHPFF[X1]-X2)
7,0.03,CC[C@H](C)[C@H](NC(=O)[C@H](CCCc1ccccc1)NC(=O)[C@H](Cc1c[nH]cn1)NC(=O)[C@H](Cc1ccccc1)NC(=O)[C@@H]1CCCN1C(=O)[C@H](Cc1c[nH]cn1)NC(=O)[C@@H]1CCCN1)C(=O)N[C@@H](Cc1ccccc1)C(N)=O (H-PHPFH[hhPhe]IF-NH2)
8,0.03,CC[C@H](C)[C@H](NC(=O)[C@H](CCCc1ccccc1)NC(=O)[C@H](Cc1cnc[nH]1)NC(=O)[C@H](Cc1ccccc1)NC(=O)[C@@H]1CCCN1C(=O)[C@H](Cc1cnc[nH]1)NC(=O)[C@@H]1CCCN1)C(=O)N[C@@H](Cc1cnc[nH]1)C(=O)N[C@@H](CCCCN)C(C)=O (H-PHPFH[hhPhe]IH-X3)
9,0.067,CC[C@H](C)[C@H](NC(=O)[C@H](CCCc1ccccc1)NC(=O)[C@H](Cc1c[nH]cn1)NC(=O)[C@H](Cc1cn(C=O)c2ccccc12)NC(=O)[C@@H]1CCCN1)C(=O)N[C@@H](Cc1ccccc1)C(N)=O (H-PW(For)H[hhPhe]IF-NH2)
10,0.016,CC[C@H](C)[C@H](NC(=O)CC(O)C(CC(C)C)NC(=O)[C@H](Cc1cnc[nH]1)NC(=O)[C@H](Cc1ccccc1)NC(=O)[C@@H]1CCCN1C(=O)[C@H](Cc1cn(C=O)c2ccccc12)NC(=O)[C@@H]1CCCN1)C(=O)N[C@@H](Cc1cn(C=O)c2ccccc12)C(N)=O (stereo partly drawn) (H-PW(For)PFH[X1]IW(For)-NH2)
11,0.027,CC[C@H](C)[C@H](NC(=O)[C@H](CCCc1ccccc1)NC(=O)[C@H](Cc1c[nH]cn1)NC(=O)[C@H](Cc1ccccc1)NC(=O)[C@@H]1CCCN1C(=O)[C@H](Cc1cn(C=O)c2ccccc12)NC(=O)[C@@H]1CCCN1)C(=O)N[C@@H](Cc1cn(C=O)c2ccccc12)C(N)=O (H-PW(For)PFH[hhPhe]IW(For)-NH2)
12,0.03,CC[C@H](C)[C@H](NC(=O)[C@H](CCCc1ccccc1)NC(=O)[C@H](Cc1c[nH]cn1)NC(=O)[C@H](Cc1cn(C=O)c2ccccc12)NC(=O)[C@@H]1CCCN1C(=O)[C@H](Cc1cn(C=O)c2ccccc12)NC(=O)[C@@H]1CCCN1)C(=O)N[C@@H](Cc1ccccc1)C(N)=O (H-PW(For)PW(For)H[hhPhe]IF-NH2)
13,0.049,CC[C@H](C)[C@H](NC(=O)[C@H](CCCc1ccccc1)NC(=O)[C@H](Cc1c[nH]cn1)NC(=O)[C@H](Cc1cn(C=O)c2ccccc12)NC(=O)[C@@H]1CCCN1C(=O)[C@H](Cc1cn(C=O)c2ccccc12)NC(=O)[C@@H]1CCCN1)C(=O)N[C@@H](Cc1cn(C=O)c2ccccc12)C(N)=O (H-PW(For)PW(For)H[hhPhe]IW(For)-NH2)
